# Data from ChEMBL document CHEMBL1781935, “Amberlite-IRA-402 (OH) ion exchange resin mediated synthesis of indolizines, pyrrolo [1,2-a] quinolines and isoquinolines: antibacterial and antifungal evaluation of the products” (2011).
# Active and inactive are the calls of the source. No cut-off for these calls is given here.
# Experiments:
# [1] = system: Shigella flexneri; experiment: Antibacterial activity against Shigella flexneri DN13; format: functional
# How it was run: (§1)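 MIC by broth and agar dilution. Broth: 0.1 ml suspension (2 × 10^6 cfu/ml) in Mueller-Hinton broth with test drug at 1–1000 µg/ml, 37 °C overnight. Agar: serial drug dilutions in Mueller-Hinton agar, spot-inoculated with 2 × 10^6 cfu/spot, 37 °C for 24 h. MIC was the lowest concentration with no visible growth. Antibiotic controls were included.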
# [2] = system: Klebsiella pneumoniae; experiment: Antibacterial activity against Klebsiella pneumoniae isolate J/1/4; format: functional; how it was run: as §1
# [3] = system: Shigella dysenteriae; experiment: Antibacterial activity against Shigella dysenteriae isolate 3; format: functional
# [4] = system: Enterococcus faecalis; experiment: Antibacterial activity against Streptococcus faecalis isolate 29212; format: functional; how it was run: as §1
# [5] = system: Vibrio parahaemolyticus; experiment: Antibacterial activity against Vibrio parahaemolyticus isolate 72016; format: functional; how it was run: as §1
# [6] = system: Micrococcus luteus; experiment: Antibacterial activity against Micrococcus luteus AGD1; format: functional; how it was run: as §1
# [7] = system: Vibrio cholerae; experiment: Antibacterial activity against Vibrio cholerae isolate 7201; format: functional
# [8] = system: Bacillus subtilis; experiment: Antibacterial activity against Bacillus subtilis UC564; format: functional; how it was run: as §1
# [9] = system: Salmonella typhi; experiment: Antibacterial activity against Salmonella typhi DIRW; format: functional
# [10] = system: Pseudomonas aeruginosa; experiment: Antibacterial activity against Pseudomonas aeruginosa ATCC 27853; format: functional; how it was run: as §1
# [11] = system: Escherichia coli; experiment: Antibacterial activity against Escherichia coli ATCC 25938; format: functional; how it was run: as §1
# [12] = system: Salmonella typhimurium; experiment: Antibacterial activity against Salmonella Typhimurium isolate 11; format: functional; how it was run: as §1
# [13] = system: Staphylococcus aureus; experiment: Antibacterial activity against Staphylococcus aureus ATCC 25923; format: functional; how it was run: as §1
# [14] = system: Vibrio cholerae; experiment: Antibacterial activity against Vibrio cholerae isolate 7201 at 1 to 1000 ug/ml after overnight incubation by disc diffusion method; format: functional
# [15] = system: Pseudomonas aeruginosa; experiment: Antibacterial activity against Pseudomonas aeruginosa ATCC 27853 at 1 to 1000 ug/ml after overnight incubation by disc diffusion method; format: functional
# How it was run: (§2)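 Disc diffusion on Mueller-Hinton agar. Plates seeded with 0.1 ml bacterial suspension (2 × 10^6 cfu/ml). Sterile 6 mm paper discs were impregnated with compound solutions at 1–1000 µg/ml and incubated at 37 °C overnight. Read-out was the diameter of the clear inhibition zone. Stocks were 1 mg/ml in 4% Tween 80 or 4% propylene glycol.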
# [16] = system: Bacillus subtilis; experiment: Antibacterial activity against Bacillus subtilis UC564 at 1 to 1000 ug/ml after overnight incubation by disc diffusion method; format: functional; how it was run: as §2
# [17] = system: Bacillus subtilis; experiment: Antibacterial activity against Bacillus subtilis UC564 at 10 to 80 ug/ml after overnight incubation by broth dilution method; format: functional, organism-based
# How it was run: (§3)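 Bactericidal testing with double-fold drug dilutions in Mueller-Hinton broth. Tubes inoculated with 1 ml suspension (2 × 10^6 cfu/ml) and shaken at 200 rpm at 37 °C for 24 h. Drug was added at mid-logarithmic growth. Viable colony counts were taken from 1.0 ml aliquots plated on nutrient agar.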
# [18] = system: Vibrio cholerae; experiment: Antibacterial activity against Vibrio cholerae isolate 720 at 1 to 1000 ug/ml after overnight incubation by disc diffusion method; format: functional
# [19] = system: Escherichia coli; experiment: Antibacterial activity against Escherichia coli ATCC 25938 at 1 to 1000 ug/ml after overnight incubation by disc diffusion method; format: functional; how it was run: as §2
# [20] = system: Salmonella typhi; experiment: Antibacterial activity against Salmonella typhi DIRW at 1 to 1000 ug/ml after overnight incubation by disc diffusion method; format: functional, Salmonella enterica subsp. enterica serovar Typhi
# [21] = system: Pseudomonas aeruginosa; experiment: Antibacterial activity against Pseudomonas aeruginosa ATCC 27853 at 10 to 80 ug/ml after overnight incubation by broth dilution method; format: functional, organism-based; how it was run: as §3
# [22] = system: Vibrio cholerae; experiment: Antibacterial activity against Vibrio cholerae isolate 7201 at 10 to 80 ug/ml after overnight incubation by broth dilution method; format: functional, organism-based
# [23] = system: Klebsiella pneumoniae; experiment: Antibacterial activity against Klebsiella pneumoniae isolate J/1/4 at 1 to 1000 ug/ml after overnight incubation by disc diffusion method; format: functional; how it was run: as §2
# [24] = system: Shigella flexneri; experiment: Antibacterial activity against Shigella flexneri DN13 at 1 to 1000 ug/ml after overnight incubation by disc diffusion method; format: functional; how it was run: as §2
# [25] = system: Salmonella typhimurium; experiment: Antibacterial activity against Salmonella Typhimurium isolate 11 at 1 to 1000 ug/ml after overnight incubation by disc diffusion method; format: functional, organism-based; details: Salmonella enterica subsp. enterica serovar Typhimurium; how it was run: as §2
# [26] = system: Staphylococcus aureus; experiment: Antibacterial activity against Staphylococcus aureus ATCC 25923 at 1 to 1000 ug/ml after overnight incubation by disc diffusion method; format: functional; how it was run: as §2
# [27] = system: Staphylococcus aureus; experiment: Antibacterial activity against Staphylococcus aureus ATCC 25923 at 10 to 80 ug/ml after overnight incubation by broth dilution method; format: functional, organism-based; how it was run: as §3
# [28] = system: Shigella dysenteriae; experiment: Antibacterial activity against Shigella dysenteriae isolate 3 at 1 to 1000 ug/ml after overnight incubation by disc diffusion method; format: functional
# [29] = system: Enterococcus faecalis; experiment: Antibacterial activity against Enterococcus faecalis isolate 29212 at 1 to 1000 ug/ml after overnight incubation by disc diffusion method; format: functional; how it was run: as §2
# [30] = system: Shigella dysenteriae; experiment: Antibacterial activity against Shigella dysenteriae isolate 3 at 10 to 80 ug/ml after overnight incubation by broth dilution method; format: functional, organism-based
# [31] = system: Escherichia coli; experiment: Antibacterial activity against Escherichia coli ATCC 25938 at 10 to 80 ug/ml after overnight incubation by broth dilution method; format: functional, organism-based; how it was run: as §3
# [32] = system: Vibrio parahaemolyticus; experiment: Antibacterial activity against Vibrio parahaemolyticus isolate 72016 at 1 to 1000 ug/ml after overnight incubation by disc diffusion method; format: functional; how it was run: as §2
# [33] = system: Micrococcus luteus; experiment: Antibacterial activity against Micrococcus luteus AGD1 at 1 to 1000 ug/ml after overnight incubation by disc diffusion method; format: functional; how it was run: as §2
Molecule,MIC [1],MIC [2],MIC [3],MIC [4],MIC [5],MIC [6],MIC [7],MIC [8],MIC [10],MIC [11],MIC [13],MIC ([9]; Salmonella enterica),MIC ([12]; Salmonella enterica),other results
GENTAMICIN,1 µg/mL,2 µg/mL,1 µg/mL,0.5 µg/mL,1 µg/mL,8 µg/mL,0.5 µg/mL,4 µg/mL,2 µg/mL,0.25 µg/mL,1 µg/mL,–,–,MIC ([9]; Salmonella enterica subsp. enterica serovar Typhi): 1 µg/mL; MIC ([12]; Salmonella enterica subsp. enterica serovar Typhimurium): 1 µg/mL
COC(=O)c1cc2ccccn2c1C(=O)c1ccccc1,> 500 µg/mL,> 500 µg/mL,> 500 µg/mL,> 500 µg/mL,> 500 µg/mL,> 500 µg/mL,> 500 µg/mL,> 500 µg/mL,> 500 µg/mL,> 500 µg/mL,> 500 µg/mL,> 500 µg/mL,> 500 µg/mL,–
COC(=O)c1c(C(=O)OC)c2c3ccccc3ccn2c1C(=O)c1ccccc1,> 500 µg/mL,500 µg/mL,> 500 µg/mL,> 500 µg/mL,256 µg/mL,> 500 µg/mL,500 µg/mL,> 500 µg/mL,500 µg/mL,256 µg/mL,256 µg/mL,> 500 µg/mL,256 µg/mL,–
COC(=O)c1c(C(=O)OC)c2ccc3ccccc3n2c1C(=O)c1ccccc1,500 µg/mL,64 µg/mL,16 µg/mL,64 µg/mL,> 500 µg/mL,> 500 µg/mL,500 µg/mL,32 µg/mL,> 500 µg/mL,> 500 µg/mL,500 µg/mL,128 µg/mL,500 µg/mL,diameter of the inhibition zone (DIZ) [14]: inactive; diameter of the inhibition zone (DIZ) [15]: inactive; diameter of the inhibition zone (DIZ) [16]: 10.2 mm; Activity [17]: Active; diameter of the inhibition zone (DIZ) [18]: inactive; diameter of the inhibition zone (DIZ) [19]: 12.1 mm; diameter of the inhibition zone (DIZ) [20]: 7.5 mm; Activity [21]: Active; Activity [22]: Active; diameter of the inhibition zone (DIZ) [23]: 10 mm; diameter of the inhibition zone (DIZ) [24]: inactive; diameter of the inhibition zone (DIZ) [25]: inactive; diameter of the inhibition zone (DIZ) [26]: inactive; Activity [27]: Active; diameter of the inhibition zone (DIZ) [28]: 11.5 mm; diameter of the inhibition zone (DIZ) [29]: 12 mm; Activity [30]: Active; Activity [31]: Active; diameter of the inhibition zone (DIZ) [32]: inactive; diameter of the inhibition zone (DIZ) [33]: inactive
COC(=O)c1cc(C(=O)c2ccccc2)n2ccc3ccccc3c12,128 µg/mL,256 µg/mL,256 µg/mL,256 µg/mL,256 µg/mL,> 500 µg/mL,256 µg/mL,256 µg/mL,128 µg/mL,500 µg/mL,128 µg/mL,256 µg/mL,500 µg/mL,–
CCOC(=O)c1c(C(=O)OCC)c2ccccn2c1C(=O)c1ccccc1,> 500 µg/mL,> 500 µg/mL,> 500 µg/mL,> 500 µg/mL,> 500 µg/mL,> 500 µg/mL,> 500 µg/mL,> 500 µg/mL,> 500 µg/mL,> 500 µg/mL,> 500 µg/mL,> 500 µg/mL,> 500 µg/mL,–
COC(=O)c1c(C(=O)OC)c2ccccn2c1C(=O)c1ccccc1,> 500 µg/mL,> 500 µg/mL,> 500 µg/mL,> 500 µg/mL,> 500 µg/mL,> 500 µg/mL,> 500 µg/mL,> 500 µg/mL,500 µg/mL,> 500 µg/mL,> 500 µg/mL,> 500 µg/mL,> 500 µg/mL,–
